Screens as filed in PubChem.
Shown are actives, neighbours in structure and some others; about 3.3% of the full set was active somewhere.
PRMT1 FP inh: inhibitors of human PRMT1 | Q99873 | recombinant PRMT1, activity-based probe fluorescence polarization | inhibition, % at 2.79 µM | 1.3% of 370,000 active;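 active = inhibition above about 21% made by adding two undisclosed values, limit read from the data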
ABHD4 inh: inhibits mouse alpha/beta hydrolase domain 4 | Q8VD66 | purified mABHD4, FP-Rh probe fluorescence polarization | inhibition, % at 8.92 µM | 0.54% of 370,000 active | AID 720543;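 active = inhibition exceeding the mean over every tested compound plus 3 SD, cut at about 30% in these data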;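 note: 0% = plate median of compound wells and 100% = S159A mutant with DMSO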
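Doses – 8.92 µM, single dose · Material – wild-type mouse ABHD4 protein · Replication – single well per compound (singlicate) · Measure – percent inhibition of probe binding, normalized to plate controls · Schedule – 45 min compound pre-incubation plus 60 min probe step, 25 °C · Detection – fluorescence polarization with parallel and perpendicular emission, 525/598 nm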
SIAE inh: human SIAE inhibition, primary screen; SIAE FP-Rh probe binding, fluorescence polarization; inhibition, % at 9.66 µM; 0.69% of 370,000 active; AID 1053197;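 active = inhibition above a cutoff: mean of compounds within the control limits plus 3 SD of those, cut at about 17% in these data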;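 note: 0% = plate median of compound wells and 100% = probe without SIAE protein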
Target sequence (Q9HAT2 whole entry, looked up): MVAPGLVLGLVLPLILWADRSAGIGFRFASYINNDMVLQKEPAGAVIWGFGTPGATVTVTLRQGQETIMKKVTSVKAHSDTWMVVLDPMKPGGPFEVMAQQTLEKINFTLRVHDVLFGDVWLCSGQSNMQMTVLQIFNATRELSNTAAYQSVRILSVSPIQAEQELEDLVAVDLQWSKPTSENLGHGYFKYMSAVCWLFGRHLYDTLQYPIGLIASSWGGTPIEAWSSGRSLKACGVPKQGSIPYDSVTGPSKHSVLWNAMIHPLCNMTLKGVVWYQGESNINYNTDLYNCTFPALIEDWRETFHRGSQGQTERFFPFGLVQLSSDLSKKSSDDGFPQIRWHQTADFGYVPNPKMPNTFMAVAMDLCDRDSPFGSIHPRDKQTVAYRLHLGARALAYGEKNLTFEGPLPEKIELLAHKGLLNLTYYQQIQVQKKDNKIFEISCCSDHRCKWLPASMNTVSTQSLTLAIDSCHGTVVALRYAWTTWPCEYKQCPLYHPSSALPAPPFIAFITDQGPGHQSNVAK
TCR CD3 inh: blocks the human TCR-CD3 interaction | TAMRA-labeled TCR probe fluorescence, biochemical | inhibition, % at 9.4 µM | 0.37% of 360,000 active | AID 651800; in the data active = inhibition above about 19%;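 note: recombinant mutant TCR 2C K166C tagged with TAMRA read by polarization; 0% = receptor in buffer alone and 100% = receptor with positive control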
rCAG binder: molecules binding r(CAG) RNA repeats. r(CAG) RNA repeat, TO-PRO-1 dye displacement fluorescence. inhibition, % at 3 µM. 1.3% of 370,000 active. AID 651821;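 active = inhibition above the plate cutoff, the mean of all test compounds on that plate plus 3 SD, cut at about 35% in these data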;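 note: 0% = DMSO alone and 100% = 100 µM mitoxantrone as full dye displacement; higher means more dye released from RNA so lower well fluorescence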
SIAE confirm: human SIAE inhibition, confirmation | AID 1117263 | 13% of 2,300 active | inhibition, % at 9.66 µM | shares compounds with SIAE inh | SIAE FP-Rh activity-based probe, fluorescence polarization;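 active = mean inhibition of the replicates above the hit cutoff set in the primary screen, cut at about 17% in these data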;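 note: 0% = SIAE with DMSO and probe and 100% = probe without SIAE; inhibitors lower polarization as more probe stays unbound to SIAE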
Numbers without * were called inactive; nt = no result given.

SMILES	PRMT1 FP inh	ABHD4 inh	SIAE inh	TCR CD3 inh	rCAG binder	SIAE confirm
COC(=O)c1cn(-c2ccc(F)cc2)c(=O)c2ccccc12	-2	3	18*	0	-2	6
Cc1ccc(OCC(=O)Nc2ccc(S(=O)(=O)N3CCN(C)CC3)cc2)cc1	0	-1	18*	6	-2	0
COC(=O)[C@]12C[C@H](CC(=O)N3CCN(C(=O)c4ccco4)CC3)C(=O)N(Cc3cccc4ccccc34)C1=C[C@H](COCc1ccccc1)O[C@@H]2C	4	-3	2	nt	13	nt
Cc1ccc(S(=O)(=O)N/N=C\c2cn(CC(N)=O)c3ccccc23)cc1C	-2	9	23*	7	25	7
CC(C)(C)c1ccc(-c2nnc(SCC(=O)Nc3ccc4cn[nH]c4c3)n2-c2ccc(Cl)cc2)cc1	1	-3	-3	nt	10	nt
O=C(NCC1CC1)c1ccc(Nc2nc3ccc(Br)cc3[nH]2)cc1	1	23	25*	4	11	7
C/C(=N\NS(=O)(=O)c1ccc(C)cc1)c1cccs1	-1	-5	4	1	2	nt
COC(=O)N/N=C/c1ccc(-c2ccc(Cl)cc2Cl)o1	2	2	-13	-8	8	nt
O=C1CC(NCc2ccncc2)C(=O)N1c1ccccc1 (stereo unspecified)	9	10	2	-6	11	nt
CCCC1CCC2(CC1)CCC2OC(=S)Nc1ccc(I)cc1 (stereo unspecified)	4	-6	-1	nt	nt	nt
Cc1ccc(C)c(C(=O)CN2Cc3ccccc3C2=O)c1	-4	1	23*	0	-3	-4
COc1ccc(C(=O)Nc2ccc(S(=O)(=O)Nc3nccc(C)n3)cc2)cc1	-3	-1	-2	-1	5	nt
COc1ccc(CCNC(=O)C/C(C)=N/NC(=O)c2ccc([N+](=O)[O-])cc2Cl)cc1OC	-1	-4	17*	-8	4	6
Cc1cccc(OCC(=O)O/N=C(\N)c2ccccn2)c1C	0	-8	31*	0	0	-7
Cc1ccc(C(=O)NCC(=O)OCc2nc3sc(C)c(C)c3c(=O)[nH]2)cc1	3	1	-2	nt	3	nt
Cc1ccccc1Cn1cc(CN2[C@H](CC(C)C)COc3cc(Br)ccc3S2(=O)=O)nn1	1	-1	1	nt	3	nt
O=C(CCl)NC1CCCCN(Cc2ccc(OC(F)(F)F)cc2)C1=O (stereo unspecified)	1	2	5	nt	1	nt
CC(C(Sc1ccccc1N)c1ccccc1)[N+](=O)[O-] (stereo unspecified)	53*	11	17*	-4	5	10
CC(=O)Nc1ccc(/C=N\NC(=O)c2cccc(S(=O)(=O)N(C)C)c2)cc1	0	3	-3	nt	2	nt
COC(=O)CCCc1nc2ccccc2s1	-1	5	63*	7	-4	0
COc1cccc(CN2C(=O)c3ccccc3S2(=O)=O)c1	1	-7	17*	-5	-2	-1
O=C(CSc1nnc2ccccn12)NC(=O)c1ccccc1	1	-1	17*	7	1	0
O=C(NCc1ccco1)c1cccc(Nc2nc3ccc(Br)cc3[nH]2)c1	-2	7	41*	1	10	11
O=C(c1cccs1)N1CC[C@H]2[C@H](CCCN2Cc2cc(F)cc(F)c2)C1	2	-6	3	nt	2	nt
CCNC(=S)NNC(=O)c1cc(-c2cccnc2)nc2ccccc12	2	1	-2	0	10	nt
SMILES	PRMT1 FP inh	ABHD4 inh	SIAE inh	TCR CD3 inh	rCAG binder	SIAE confirm
COc1cc(/C=N/Nc2ccc(C(F)(F)F)cn2)cc(OC)c1O	4	17	18*	1	5	8
COc1ccc(CN2CCN(c3ccccc3OC)CC2)cc1OC	4	11	8	-5	-7	nt
COC(=O)Oc1ccc(/C=N/NC(=O)CN(c2ccccc2Br)S(C)(=O)=O)cc1OC	-2	-1	22*	-1	-5	15
CNc1nc(N)c([N+](=O)[O-])c(Nc2ccccc2)n1	-3	-1	0	nt	nt	nt
COc1ccc(-c2[nH]c(-c3cccc(OC)c3)nc2SCC(=O)NC2CCCC2)cc1	2	22	24*	0	4	2
Cc1ccc2nc(N/C(=N/S(=O)(=O)c3ccc(F)cc3)c3ccccc3)sc2c1	-1	-14	1	-5	27	nt
CCOC(=O)c1ccc(N2N=C(C)/C(=C/C=C/c3ccco3)C2=O)cc1	1	5	10	3	9	nt
COc1cc(NC2=Nc3cccc4cccc2c34)cc(OC)c1OC	-2	0	24*	2	0	9
O=C(NCCCc1ccccc1)O[C@@H]1CC[C@@]23CCCN2C(=O)CCC[C@H]3C1	-3	3	-1	nt	nt	nt
COc1ccc(C(=O)NC(=S)Nc2cccc3cc(O)ccc23)cc1OC	4	4	28*	-3	30	6
NC(=O)c1ncn([C@@H]2O[C@H](C(=O)Nc3ccc(C(=O)N4CCCCC4)cc3)[C@@H](O)[C@H]2O)n1	-3	-2	18*	-6	1	18*
O=C(Nc1cccc(Cl)c1)O[C@@H]1CC[C@@]23CCCN2C(=O)CCC[C@H]3C1	-3	-4	-5	nt	nt	nt
COc1ccc(-c2cc(-c3c(O)c(OC)c4occc4c3OC)[nH]n2)cc1	2	10	22*	-1	16	12
CCn1cnc2c(oc3ccccc32)c1=O	-4	-4	20*	0	-3	1
Cc1ccc(S(=O)(=O)Nc2ccccc2C(N)=O)cc1	-5	0	5	-1	2	nt
COc1cc(NC(=O)CN2c3cccc4cccc(c34)S2(=O)=O)cc(OC)c1OC	-4	10	29*	5	6	-5
COc1ccc(OC)c(/C=N\Nc2nccs2)c1	-2	7	18*	2	10	2
O=S(=O)(Nc1nc2ccccc2s1)c1cc(F)ccc1F	-2	-39	-5	-4	25	nt
CCCc1cc(=O)oc2c(CN3CCCC3)c(O)c(Cl)cc12	-2	7	20*	9	2	4
CC1=CCC(C(=O)O)C(C(=O)NC2CCCCC2)C1 (stereo unspecified)	4	4	22*	3	1	2
O=C(Cn1ccc(NC(=O)OCc2ccccc2)nc1=O)NCC1CCCO1 (stereo unspecified)	-2	7	18*	8	-2	1
COCCSc1nnc(NC(=O)c2ccc3c(c2)OCO3)s1	-1	4	18*	-1	3	-2
Cc1cc(SCNC(=O)c2ccccc2)nc(C(C)C)n1	11	0	-3	3	-2	nt
